Data published in ChEMBL document CHEMBL4706641, “Novel Carboline Fungal Histone Deacetylase (HDAC) Inhibitors for Combinational Treatment of Azole-Resistant Candidiasis” (J Med Chem, 2021).
Converted amounts (≈) assume the structure as drawn. The source made the active and inactive calls.

Key:
Candida albicans [1] = assay: Antifungal activity against Candida albicans 0304103 incubated for 48 hrs by microdilution assay; format: functional; details: Candida albicans, 0304103, read-out: MIC80
How it was run: (§1)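 Checkerboard broth microdilution per CLSI M27-A3 (modified), clinical Candida isolates. Exponential cells in RPMI 1640 (MOPS-buffered) at 10³ cells/mL; fluconazole 0.25–64 μg/mL crossed with test compound 2–64 μg/mL (final). 48 h at 35 °C; OD630 read with background subtracted. MIC80 = 80% growth inhibition; FICI ≤0.5 synergy, >4 antagonism.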

Candida albicans [2] = assay: Synergistic antifungal activity against Candida albicans 0304103 incubated for 48 hrs in presence of fluconazole by microdilution assay; format: functional; how it was run: as §1
Candida albicans [3] = assay: microbe, parasite or virus in culture; format: functional, 0304103; details: Candida albicans, 0304103; time 48 hrs; read-out: MIC80
Candida albicans [4] = assay: Synergistic antifungal activity against Candida albicans 0304103 assessed as potentiation of fluconazole antifungal activity by measuring FICI incubated for 48 hrs in presence of fluconazole by checkerboard microdilution assay; format: functional; how it was run: as §1
Candida albicans [5] = assay: Synergistic antifungal activity against azole-resistant Candida albicans assessed as potentiation of VRC antifungal activity by measuring VRC incubated for 48 hrs in presence of fluconazole by checkerboard microdilution assay; format: functional
Candida albicans [6] = assay: Synergistic antifungal activity against azole-resistant Candida albicans assessed as potentiation of ITC antifungal activity by measuring ITC incubated for 48 hrs in presence of fluconazole by checkerboard microdilution assay; format: functional
Cryptococcus neoformans = assay: Antifungal activity against Cryptococcus neoformans; format: functional
Candida albicans [7] = assay: Antifungal activity against Candida albicans 0304103 at 64 ug/ml incubated for 48 hrs by microdilution assay; format: functional, organism-based; details: dose 64.0 µg/ml
How it was run: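 Checkerboard microdilution adapted from CLSI M27-A3. Exponential-phase cells resuspended at 10³ cells/mL in RPMI 1640 buffered with 0.165 M MOPS. Final concentrations were fluconazole 0.25–64 μg/mL and test compound 2–64 μg/mL. Plates were held 48 h at 35 °C and read at OD630 with background subtracted. MIC80 was used, and the FICI cut-offs were synergy ≤0.5 and antagonism >4.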

Candida albicans [8] = assay: Antifungal activity against Candida albicans 9172 incubated for 48 hrs by microdilution assay; format: functional; how it was run: as §1
Candida albicans [9] = assay: Antifungal activity against Candida albicans 9884 incubated for 48 hrs by microdilution assay; format: functional; how it was run: as §1
Candida albicans [10] = assay: Antifungal activity against Candida albicans 10061 incubated for 48 hrs by microdilution assay; format: functional; how it was run: as §1
Candida albicans [11] = assay: Antifungal activity against Candida albicans 4108 incubated for 48 hrs by microdilution assay; format: functional; how it was run: as §1
Pichia kudriavzevii = assay: Antifungal activity against Candida krusei 10153 incubated for 48 hrs by microdilution assay; format: functional; how it was run: as §1
Candida albicans [12] = assay: Effect on CDR2 mRNA expression in Candida albicans 0304103 at 32 ug/ml incubated for 24 hrs by RT-PCR analysis; format: functional; details: dose 32.0 µg/ml
How it was run: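 C. albicans 0304103 was started at 1 × 10⁶ cells/mL and treated with DMSO control, fluconazole 32 μg/mL, test compound 32 μg/mL, or both. Cultures were held in YEPD at 35 °C for 24 h, then total RNA was extracted and reverse-transcribed. Real-time PCR ran 40 cycles. Fold change was calculated by 2^−ΔΔCt against ACT1.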

Candida albicans [13] = assay: Induction of morphological changes in Candida albicans assessed as reduction in morphological conversion from yeast to hypha forms at 32 ug/ml incubated for 3 hrs by inverse fluorescence microscopy; format: functional, organism-based; details: dose 32.0 µg/ml
How it was run: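 Exponential-phase C. albicans were suspended in Spider medium ([…], 2% NaHCO₃, […]) at 2 × 10⁶ cells/mL. Drugs were added alone or combined, with DMSO as control. After 3 h at 37 °C, cells were imaged by inverted fluorescence microscopy. Three independent experiments were run.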

Candida albicans [14] = assay: Inhibition of biofilm formation in Candida albicans 0304103 at 2 to 32 ug/ml incubated for 24 hrs by XTT reduction assay; format: functional, organism-based; details: dose 2-32 µg/ml
How it was run: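 C. albicans 0304103 at 1.0 × 10⁶ CFU/mL in RPMI 1640 was allowed to adhere for 90 min at 37 °C, then washed with PBS. Fresh medium was added with fluconazole 2–32 μg/mL and/or test compound 0.12–64 μg/mL, followed by 24 h at 37 °C. Biofilm was measured semiquantitatively by XTT reduction at OD490. Three independent experiments were run.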

Candida albicans [15] = assay: Antifungal activity against Candida albicans 0304103 infected in ICR mouse model of candidiasis assessed as reduction in kidney fungal burden at 1 mg/kg, ip dosed 24 hrs post infection and measured after 5 days; format: functional, organism-based; details: time 5.0 day
Candida albicans [16] = assay: Antifungal activity against Candida albicans 0304103 infected in ICR mouse model of candidiasis assessed as reduction in fungal invasion by measuring clusters of fungal infiltration in renal pelvis at 1 mg/kg, ip dosed 24 hrs post infection and measured after 5 days by H and E staining based microscopical analysis; format: functional, organism-based; details: time 5.0 day
Candida albicans [17] = assay: Antifungal activity against Candida albicans 0304103 infected in ICR mouse model of candidiasis assessed as reduction in morphological changes of budded-to-hyphal transition at 1 mg/kg, ip dosed 24 hrs post infection and measured after 5 days by H and E staining based microscopical analysis; format: functional, organism-based; details: time 5.0 day

Structure (SMILES)	MIC80 (Candida albicans [1]) [µg/mL]	MIC80 (Candida albicans [2]) [µg/mL]	MIC80 (Candida albicans [3]) [µg/mL]	fractional inhibitory concentration index (FICI) (Candida albicans [4])	fractional inhibitory concentration index (FICI) (Candida albicans [5])	fractional inhibitory concentration index (FICI) (Candida albicans [6])	also measured
COc1cccc2c3c(n(CCCOc4ccc(CC(=O)NO)cc4)c12)CNCC3	> 64	2	1 (≈ 2.44 µM)	0.047	0.035	0.035	–
Cc1ccc2c(c1)c1c(n2CCCOc2ccc(CC(=O)NO)cc2)CNCC1	> 64	4	1 (≈ 2.54 µM)	0.078	0.035	0.035	–
COc1ccc2c(c1)c1c(n2CCCOc2ccc(CC(=O)NO)cc2)CNCC1	> 64	8	0.5 (≈ 1.22 µM)	0.13	0.035	0.035	–
O=C(Cc1ccc(OCCCn2c3c(c4ccccc42)CCNC3)cc1)NO	> 64	4	0.5 (≈ 1.32 µM)	0.07	0.035	0.035	–
O=C(Cc1ccc(OCCCn2c3c(c4ccc(Cl)cc42)CCNC3)cc1)NO	64 (≈ 155 µM)	2	1 (≈ 2.42 µM)	0.047	0.035	0.035	–
Clc1ccc(OCCCn2c3c(c4cc(Cl)ccc42)CCNC3)cc1.O=C(O)C(F)(F)F	–	–	–	–	–	–	MIC80 (Cryptococcus neoformans): 0.25 µg/mL
OC(Cn1cncn1)(Cn1cncn1)c1ccc(F)cc1F [FLUCONAZOLE]	> 64	–	–	–	–	–	Activity (Candida albicans [7]): inactive; MIC80 (Candida albicans [8]): > 64 µg/mL; MIC80 (Candida albicans [9]): > 64 µg/mL; MIC80 (Candida albicans [10]): > 64 µg/mL; MIC80 (Candida albicans [11]): > 64 µg/mL; MIC80 (Pichia kudriavzevii): 64 µg/mL (≈ 209 µM); Activity (Candida albicans [12]): inactive; Activity (Candida albicans [13]): inactive; inhibition (Candida albicans [14]): inactive; Activity (Candida albicans [15]): inactive; Activity (Candida albicans [16]): inactive; Activity (Candida albicans [17]): inactive
